pIC50: −log10 of the molar value. The source made the active and inactive calls. No cut-off for these calls is given here.
Columns and labels:
[1] = Drug level in mouse brain at 0.5 mg/kg/hr administered by infusion for 12 hrs; assay type: ADME, organism-based; conditions: intravenous, read-out: Drug uptake
Summary of the method: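 Steady-state 12 h infusion at 5 mL/kg/h to reach a target dose of 0.5 mg/kg/h; blood and brain concentrations measured. Data are the mean from three animals.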

Cytochrome P450 2D6 = Cytochrome P450 2D6 (Homo sapiens, UniProt P10635); test: Inhibition of human CYP2D6; assay type: ADME
Sequence of Cytochrome P450 2D6 (P10635 whole entry): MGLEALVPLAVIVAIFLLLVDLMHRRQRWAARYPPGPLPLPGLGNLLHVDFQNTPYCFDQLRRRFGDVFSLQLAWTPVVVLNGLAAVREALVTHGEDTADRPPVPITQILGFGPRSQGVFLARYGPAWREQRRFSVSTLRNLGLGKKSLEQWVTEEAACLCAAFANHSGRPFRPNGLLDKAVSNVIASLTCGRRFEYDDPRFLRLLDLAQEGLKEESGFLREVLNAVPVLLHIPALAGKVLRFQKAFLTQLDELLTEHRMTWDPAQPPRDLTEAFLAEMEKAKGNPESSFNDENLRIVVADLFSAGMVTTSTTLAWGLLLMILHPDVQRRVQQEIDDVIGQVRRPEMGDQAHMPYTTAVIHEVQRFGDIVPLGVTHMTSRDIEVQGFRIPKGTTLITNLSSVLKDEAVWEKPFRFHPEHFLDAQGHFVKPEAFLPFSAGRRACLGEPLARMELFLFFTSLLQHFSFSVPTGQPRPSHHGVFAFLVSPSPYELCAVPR
Summary of the method: (§1)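 Inhibition of metabolism of fluorometric substrates (Cypex protocol); IC50 values are the mean of three experiments ± standard deviation.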

[2] = Drug level in rat brain at 0.5 mg/kg/hr administered by infusion for 1 hrs; assay type: ADME, organism-based; conditions: intravenous, read-out: Drug uptake
Summary of the method: (§2)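 Rat given a 1 h infusion; blood and brain concentrations measured.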

[3] = Drug level in rat blood at 0.5 mg/kg/hr administered by infusion for 1 hrs; assay type: ADME, organism-based; conditions: intravenous, read-out: Drug uptake; summary of the method: as §2
Rattus norvegicus = test: Antianalgesic activity against complete Freund's adjuvant-induced rat inflammatory pain in rat assessed as reversal of hypersensitivity at 10 mg/kg, po bid for 5 days measured on day 5 after 1 hr; assay type: functional, organism-based; set-up: dose 10 mg/kg
Hepatocyte [4] = test: Intrinsic clearance in rat hepatocytes measured per gram of live; assay type: ADME, cell-based, Liver
Summary of the method: (§3)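 Intrinsic clearance in hepatocytes expressed as mL/min/g liver. Cell densities were 0.15–0.2 × 10^6 cells/mL or 0.54–0.7 × 10^6 cells/mL.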

[5] = Oral bioavailability in cynomolgus monkey at 3 mg/kg; assay type: ADME, organism-based, Macaca fascicularis; conditions: in vivo
[6] = Drug level in blood of complete Freund's adjuvant induced rat inflammatory pain model at 10 mg/kg, bid measured after 1 hr on day 1; assay type: ADME, organism-based; set-up: dose 10 mg/kg; conditions: read-out: Drug uptake
Summary of the method: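 Satellite group dosed at 10 mg/kg b.i.d. for 5 days; blood sampled 1 h post-dose on day 1 and on day 5.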

[7] = target: Prostaglandin G/H synthase 1 (Homo sapiens, UniProt P23219); test: Inhibition of COX1
Sequence of Prostaglandin G/H synthase 1 (P23219 whole entry, the tested form may be a part): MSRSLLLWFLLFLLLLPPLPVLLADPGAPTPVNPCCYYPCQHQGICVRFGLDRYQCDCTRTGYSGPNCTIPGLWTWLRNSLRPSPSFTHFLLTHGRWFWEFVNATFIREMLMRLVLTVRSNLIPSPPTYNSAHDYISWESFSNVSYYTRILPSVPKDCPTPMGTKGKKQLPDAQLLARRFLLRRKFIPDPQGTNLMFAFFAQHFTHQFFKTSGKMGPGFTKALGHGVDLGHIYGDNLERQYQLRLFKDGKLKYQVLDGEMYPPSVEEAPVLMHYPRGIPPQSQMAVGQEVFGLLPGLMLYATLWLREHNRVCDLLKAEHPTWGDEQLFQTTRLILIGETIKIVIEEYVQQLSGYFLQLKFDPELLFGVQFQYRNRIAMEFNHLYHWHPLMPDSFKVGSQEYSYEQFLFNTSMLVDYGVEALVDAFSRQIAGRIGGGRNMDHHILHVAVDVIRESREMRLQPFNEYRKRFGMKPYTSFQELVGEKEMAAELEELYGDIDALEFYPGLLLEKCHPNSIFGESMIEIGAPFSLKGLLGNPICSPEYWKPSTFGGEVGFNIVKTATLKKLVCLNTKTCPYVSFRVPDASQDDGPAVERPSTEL

[8] = Ratio of drug level in brain to blood of rat at 0.5 mg/kg/hr administered by infusion for 1 hrs; conditions: brain and blood, intravenous
[9] = Solubility in water after 0.5 hrs; assay type: physicochemical
Summary of the method: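 Solubility determined in water, FaSSIF and FeSSIF, all read at the 0.5 h time point.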

[10] = target: T1, Prostaglandin E2 receptor EP1 subtype (Homo sapiens, UniProt P34995); test: Antagonist activity at human recombinant EP1 receptor expressed in CHO cells assessed as luciferase activity by Schild assay; assay type: functional, cell-based; conditions: read-out: pA2 (converted)
T1 sequence (P34995 whole entry): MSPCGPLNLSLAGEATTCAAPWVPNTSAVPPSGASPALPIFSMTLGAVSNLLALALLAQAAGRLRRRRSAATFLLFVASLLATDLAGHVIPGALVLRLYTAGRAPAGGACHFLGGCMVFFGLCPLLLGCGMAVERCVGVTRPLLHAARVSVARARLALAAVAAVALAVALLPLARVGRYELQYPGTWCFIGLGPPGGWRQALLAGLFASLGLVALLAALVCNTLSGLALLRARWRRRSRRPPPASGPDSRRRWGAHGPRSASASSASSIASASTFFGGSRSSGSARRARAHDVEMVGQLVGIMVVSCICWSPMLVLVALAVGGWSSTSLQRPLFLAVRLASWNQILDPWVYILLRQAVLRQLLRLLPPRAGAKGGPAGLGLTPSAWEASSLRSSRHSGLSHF

[11] = Intrinsic clearance in cynomolgus monkey hepatocytes measured per gram of liver at 0.54 to 0.7 X 10^6 cells/ml cell density; assay type: ADME, cell-based, Macaca fascicularis, Hepatocyte; summary of the method: as §3
[12] = target: T1, Prostaglandin E2 receptor EP1 subtype; test: Displacement of [3H]PGE2 from human EP1 receptor expressed in CHO cells; assay type: cell-based
Summary of the method: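 Radioligand binding with [3H]-PGE2 in CHO cells overexpressing human EP1 receptor. Values are the mean of at least three experiments with standard deviations.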

[13] = Ratio of drug level in brain to blood of mouse at 0.5 mg/kg/hr administered by infusion for 12 hrs; conditions: brain and blood, intravenous
[14] = Drug level in blood of complete Freund's adjuvant-induced rat inflammatory pain model at 1 mg/kg, po administered after 23 hrs of adjuvant challenge measured after 1 hr; assay type: ADME, organism-based; set-up: dose 1 mg/kg, route oral; conditions: read-out: Drug uptake
Summary of the method: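 CFA rat study: oral doses of 1, 3 or 10 mg/kg given 23 h after intraplantar adjuvant, samples 1 h post-dose. Blood values are the mean from seven animals. Brain values are the mean from three animals.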

Cytochrome P450 1A2 = target: T2, Cytochrome P450 1A2 (Homo sapiens, UniProt P05177); test: Inhibition of human CYP1A2; assay type: ADME; summary of the method: as §1
T2 sequence (P05177 whole entry): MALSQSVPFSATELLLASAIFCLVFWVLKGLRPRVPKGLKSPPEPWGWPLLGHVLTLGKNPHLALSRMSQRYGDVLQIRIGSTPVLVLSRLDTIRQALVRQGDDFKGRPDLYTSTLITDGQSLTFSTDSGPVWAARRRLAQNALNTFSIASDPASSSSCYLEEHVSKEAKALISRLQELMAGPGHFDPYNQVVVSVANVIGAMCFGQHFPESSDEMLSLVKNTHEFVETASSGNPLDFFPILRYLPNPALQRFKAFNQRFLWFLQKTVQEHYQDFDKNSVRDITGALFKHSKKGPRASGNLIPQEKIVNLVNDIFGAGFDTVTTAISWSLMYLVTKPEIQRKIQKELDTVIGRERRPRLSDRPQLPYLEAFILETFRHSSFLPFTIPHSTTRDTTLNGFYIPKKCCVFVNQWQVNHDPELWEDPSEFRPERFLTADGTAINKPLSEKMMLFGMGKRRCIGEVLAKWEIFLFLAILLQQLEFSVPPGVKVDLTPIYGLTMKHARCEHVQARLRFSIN

[15] = target: Prostaglandin E2 receptor EP2 subtype (Homo sapiens, UniProt P43116); test: Inhibition of EP2 receptor
Sequence of Prostaglandin E2 receptor EP2 subtype (P43116 whole entry): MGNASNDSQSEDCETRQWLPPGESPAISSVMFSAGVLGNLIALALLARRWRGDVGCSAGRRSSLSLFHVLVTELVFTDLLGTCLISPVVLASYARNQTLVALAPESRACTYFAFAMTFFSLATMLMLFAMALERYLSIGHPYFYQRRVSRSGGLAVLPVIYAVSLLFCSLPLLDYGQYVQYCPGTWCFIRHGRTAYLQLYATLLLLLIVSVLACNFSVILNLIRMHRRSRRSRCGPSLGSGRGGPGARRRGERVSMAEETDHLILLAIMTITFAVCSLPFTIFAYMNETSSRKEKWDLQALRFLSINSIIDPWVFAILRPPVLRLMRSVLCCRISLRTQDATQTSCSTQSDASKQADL

[16] = Ratio of drug level in brain to blood in complete Freund's adjuvant-induced rat inflammatory pain model at 1 mg/kg, po administered after 23 hrs of adjuvant challenge measured after 1 hr; assay type: ADME, organism-based; set-up: dose 1 mg/kg, route oral; conditions: brain and blood
Summary of the method: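 Rat CFA inflammatory pain model: oral dosing at 1, 3 or 10 mg/kg 23 h after intraplantar adjuvant; blood and brain sampled 1 h post-dose from the same animal; Br:Bl ratio is the mean from three animals.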

Hepatocyte [17] = test: Intrinsic clearance in human hepatocytes measured per gram of liver at 0.15 to 0.2 X 10^6 cells/ml cell density; assay type: ADME, cell-based; summary of the method: as §3

`O=C([O-])c1cccc(Cc2cc(Cl)ccc2OCc2ccc(Cl)cc2F)n1.[Na+]` showed a concentration at 12 h [1] of 0.056 µM, a pIC50 (Cytochrome P450 2D6) of less than 4.00 and a concentration at 1 h [2] of 0.374 µM. The concentration at 1 h [3] was 1.8 µM, the Activity (Rattus norvegicus) was “Active” and the clearance (Hepatocyte [4]) was 2.1 mL/min/g. The bioavailability [5] was 7%, the concentration at 1 h [6] was 2.39 µM and the pIC50 [7] was less than 4.50. The Kp at 1 h [8] was 0.21, the solubility at 0.5 h [9] was 0.89 mg/mL and the Kb [10] was 0.00794 µM. It also gave a CL [11] of 2.7 mL/min/g, a pIC50 [12] of 7.90 and a Kp at 12 h [13] of 0.28. The concentration at 1 h [14] was 0.144 µM, the pIC50 (Cytochrome P450 1A2) was 4.70 and the pIC50 [15] was 5.80. For the same molecule, the Kp at 1 h [16] was 0.37 and the CL (Hepatocyte [17]) was 3.7 mL/min/g.

From ChEMBL document CHEMBL1138602, “Discovery of sodium 6-[(5-chloro-2-{[(4-chloro-2-fluorophenyl)methyl]oxy}phenyl)methyl]-2-pyridinecarboxylate (GSK269984A) an EP(1) receptor antagonist for the treatment of inflammatory pain” (Bioorg Med Chem Lett, 2009)
